Test: Toxicity liver stage against HepG2, at 10uM
Type: cell-based
Parameters: test concentration 10 uM, cell line HepG2-A16-CD81EGFP
Details: human, HepG2-A16-CD81EGFP cells; read-out: INHIBITION
In short: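 Uninfected HepG2-A16-CD81EGFP cells, 3 × 10^3 per well, 1536-well, plated on prespotted compound at 10 μM final, parasite-free screening media added to match infected plates; puromycin 10 μM positive, DMSO 0.5% negative; run in parallel with 48 h PbLuc assay at 37 °C, 5% CO2; viability by CellTiter-Glo luminescence, normalized to controls.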

SMILES	cytotoxicity at 10 µM
CC(=O)NCCC(Cc1ccccc1)c1ccco1 (centres undefined)	-1.24%
Fc1cccc(-c2c[nH]c([C@@H]3COCCN3C3CCOCC3)n2)c1	-1.31%
CC(=O)N[C@H]1C[C@@H](c2nc(-c3ccc4c(c3)OCO4)no2)N(C)C1	-2.92%
COCC(=O)N1CCC2(CCC(C(=O)N3CCCC3)O2)CC1 (centres undefined)	-1.63%
Cc1cccc(CN2CCC3(CCN(c4ncccn4)C3)C2=O)c1 (centres undefined)	1.44%
CN(C)CCN1CCC2(CCN(C(=O)c3cccnc3)CC2)C1=O	2.61%
COc1cc(CN2C[C@@H]3CNC(=O)[C@H](C)[C@@H]3C2)cc(OC)c1	0.405%
O=C(Cc1ccsc1)NC1CCc2c(ccc(=O)n2CC2CC2)C1 (centres undefined)	8.88%
O=C(c1ccnnc1)N1CCCn2nnc(COCC3CC3)c2C1	7.95%
COCCN1Cc2ccnn2CC(COCc2cccnc2)C1 (centres undefined)	-131%
CNC(=O)c1cc2c(nc1NCC(C)C)CCN(S(=O)(=O)N(C)C)CC2	-151%
Cc1cccc(Cl)c1NC(=O)Cn1cc(C(=O)O)ccc1=O	-1.35%
COc1ncccc1C(=O)N1CCC(c2nnc(C3CC3)o2)CC1	3.61%
CN(C)S(=O)(=O)N1CCC(Oc2ccc(C#N)cn2)CC1	4.16%
O=C1CC(c2ccc(C(=O)O)cc2)c2ncn(-c3cccc(F)c3)c2N1 (centres undefined)	-4.74%
CCC1=N[C@@]2(CC[C@@H]3CN(C(=O)NCC(C)C)C[C@@H]32)C(=O)N1CC(C)C	-3.64%
O=C(c1ccc2[nH]ccc2c1)N1CCn2cnc(COCC3CC3)c2C1	5.22%
Cc1c(CCC(=O)Nc2ccc(Cl)cn2)cnn1C	0.678%
CCCn1ncc2c(C(=O)NC(C)Cn3cccn3)cc(C3CC3)nc21 (centres undefined)	-8.97%
NC(=O)c1sc2ccccc2c1C1CCN(S(=O)(=O)N2CCOCC2)C1 (centres undefined)	11.8%
COc1ccc(-c2cc3cccn(CC(=O)N4CCOCC4)c-3n2)cc1	-7.26%
O=C(C1CCCC1)N1CCOC(c2nc(-c3ncccn3)no2)C1 (centres undefined)	-2.3%

SMILES	cytotoxicity at 10 µM
COc1ccc(-c2cc(C3CCN(C(C)=O)CC3)ccn2)cc1	-5.05%
CNC(=O)c1ccc(C2CN(C(=O)c3coc(C)n3)CCO2)nc1 (centres undefined)	-7.69%
O=C1NCc2ccccc2CC12CCN(Cc1ccncc1Cl)C2 (centres undefined)	8.27%
CN(C)C(CNS(=O)(=O)c1cnn(C)c1)c1cccc(F)c1 (centres undefined)	5.66%
CC(SCCNS(=O)(=O)c1cnn(C)c1)c1cccc(F)c1 (centres undefined)	17.3%
Cc1ccc(S(=O)(=O)NCc2[nH]ncc2Br)cc1F	12.6%
CC(=O)N1CCN(CCCSCc2ccccc2)CC1	1.64%
Cc1cc(NC(=O)Cn2ccc(=O)c3ccccc32)[nH]n1	-146%
CC(C)n1cnnc1CNC(=O)c1cnn(Cc2ccccc2)c1	0.536%
CCNC(=O)CCC(=O)NCC1(O)CCC(C(C)(C)C)CC1 (centres undefined)	5.55%
CNC(=O)COc1ccccc1CNC1CCc2nc(C)nn2C1 (centres undefined)	6.56%
CN(C)CCN(Cc1ccccc1)C(=O)CN1CCCNC1=O	1.42%
COCCC1(CNC(=O)Nc2ccc(-n3nccn3)cc2)CCC1	-2.99%
O=C(c1csc(-c2ccco2)n1)N(CC1CCOC1)C1CC1 (centres undefined)	-2.72%
CC(NC(=O)c1cccc(CN2CCN(C)CC2)c1)c1nccs1 (centres undefined)	-4.28%
COC(=O)CCC(=O)NC(C)Cc1ccccc1Br (centres undefined)	-6.66%
CN1CCN(CCCNC(=O)C2CCCCC2)CC1	-1.82%
O=C(NCc1ccc2c(c1)OCCO2)N1CCC(CO)CC1	-4.62%
NC(=O)c1ccc(C(=O)N2CCCCC2C2OCCO2)cc1 (centres undefined)	-0.966%
C[S+]([O-])c1nncn1CC(=O)c1ccc2c(c1)CCC2 (centres undefined)	-1.88%
COc1ccc(F)cc1C(=O)Nc1nnc(C)s1	11.1%
COc1ccc(C(=O)O)c(OCC(=O)NC(C)c2ccc(F)cc2)c1 (centres undefined)	1.65%

SMILES	cytotoxicity at 10 µM
Cc1cc(NC(=O)c2ccc(F)cc2Cl)n(C)n1	-77.5%
Cc1nc(CNC(=O)NC2CCCN(c3ncccn3)C2)cs1 (centres undefined)	-140%
COCCOc1ncccc1C(=O)N1CCCn2ncnc21	-2.98%
O=S(=O)(c1ccc(Cl)cc1)N1CCC(OCc2ccccn2)C1 (centres undefined)	1.48%
CC(CNC(=O)NCc1ccc2c(c1)OCO2)CC1(C)OCCO1 (centres undefined)	-6.78%
O=C(COc1ccccc1)N1CCCC1c1ccc[nH]1 (centres undefined)	-0.575%
COc1ccc(C(=O)CCc2nc(C3CC3)no2)cc1	-2.31%
Cc1ccc(OCc2nc(CNCCn3cccn3)cs2)cc1	0.979%
CCOC(=O)N1CCN(C(=O)Cc2c(C)nc(C)[nH]c2=O)CC1	-6.31%
CC(C)n1ncc2c1NC(=O)C(C#N)C21CCCC1 (centres undefined)	-4.1%
CN(C)C(=O)N1CCN(CCn2nc3ccccn3c2=O)CC1	0.562%
CC(=O)N1CC[C@@H]2O[C@H](C(=O)Nc3nc(C)cs3)C[C@@H]21	4.62%
CCOC(=O)c1coc(N2CCC(C(O)CC(C)C)CC2)n1 (centres undefined)	5.78%
COc1ccc2c(c1)OCC(C(=O)NCc1nc3c(s1)CCCC3)C2 (centres undefined)	-4.29%
CN(Cc1nc(Cc2cccc(F)c2)no1)C1CCOCC1	2.79%
Cc1nc[nH]c1CN1CCN(C(=O)CN2CCCC2)[C@H]2CS(=O)(=O)C[C@H]21	-7.21%
CCn1nc(C)c(CCNC(=O)C2CCCN(C3CCCC3)C2)c1C (centres undefined)	-9.34%
O=S(=O)(N1CCOCC1)N1CCOC(CCc2ccccc2)C1 (centres undefined)	-2.55%
Cc1n[nH]c(C)c1Sc1ccccc1NC(=O)N1CCCC(C(N)=O)C1 (centres undefined)	-7.59%
COc1ccc(OCc2nc(C(=O)NCCN3CCOCC3)co2)cc1	1.87%
CSCc1noc(CNS(=O)(=O)c2cccc(C(=O)NC3CC3)c2)n1	-2.51%
COc1ccnc(CN2CCC(O)(c3ccc(C)cn3)CC2)c1OC	-138%

SMILES	cytotoxicity at 10 µM
CN1C(=O)CC(C(=O)O)C12CCN(c1ccc3ccccc3n1)CC2 (centres undefined)	1.21%
CC(C)CCC1=NC2(CCN(C(=O)N3CCN(C)CC3)CC2)C(=O)N1	-6.08%
Cc1csc(CCNC(=O)C2CCN(CC(N)=O)CC2)n1	-5.26%
CC[C@@H](CO)NC(=O)c1coc(COc2ccc(OC)cc2)n1	15%
Cc1cc(C(=O)N2CCC(c3nccn3CCCN(C)C)CC2)no1	-12.4%
Cc1cc(C2CCCN(C(=O)Cc3csc(C(C)C)n3)C2)n[nH]1 (centres undefined)	-7.27%
CC(=O)Nc1nc(CN2CCn3c(nnc3C(C)C)C2)cs1	-2.17%
CC(=O)N(C)CC(=O)NCC1CCN(c2cc(Cl)ccc2C)C1 (centres undefined)	-8.77%
c1csc(-c2nc(CNCCn3cccn3)cs2)c1	-7.36%
COC(=O)c1ccc(N2CCN(C(=O)c3cnccn3)C(C)C2)cc1 (centres undefined)	-12.9%
Cc1ccc(-n2ncc(C(=O)NCC3CCS(=O)(=O)C3)c2C)cc1 (centres undefined)	-9.01%
O=C(NCc1ccccc1F)NCC(O)c1cccc(F)c1 (centres undefined)	-2.95%
O=C(c1ccc(Cn2cccc2)cc1)N1CCN(CCO)CC1	-3.69%
Cc1nc(CCNC(=O)NCc2cccc(N(C)C)n2)cs1	12%
FC(F)(F)c1cccc(CNc2nccc(C(F)(F)F)n2)c1	-19%
O=C1COc2cc(C(=O)N3CCCC(n4cccn4)C3)ccc2N1 (centres undefined)	-22.6%
COCCN1CCN(CC(O)c2ccc(OC(F)(F)F)cc2)CC1 (centres undefined)	-22.1%
Cc1ccc(CNc2cc(N3CCCC3CO)ncn2)s1 (centres undefined)	-2.9%
CCc1nccn1C1CCCN(C(=O)Cc2cn3ccsc3n2)C1 (centres undefined)	-23%
O=C(CCc1ccsc1)N1CCCCC1Cn1cccn1 (centres undefined)	-5.78%
O=C(CNCCn1cccn1)NCC1(c2ccccc2)CCCC1	-5.92%
Cc1cnn(CC2CCCN2C(=O)c2csc(C3CC3)n2)c1 (centres undefined)	-17.8%

SMILES	cytotoxicity at 10 µM
Cc1cc(NC(=O)CCN2CCn3c(nnc3C3CC3)C2)no1	7.11%
CC(Cn1cccn1)NCc1nc(-c2cccs2)no1 (centres undefined)	-8.7%
Cc1csc(N2CCN(C(=O)Cc3ccc(C)s3)CC2)n1	-7.05%
CNc1cc2c(nn1)CCN(C(=O)c1ccc(-n3nccc3C)cc1)C2	-5.44%
CC1CCCN(Cc2c(C3CC3)n(CC(=O)N(C)C)c3ncccc23)C1 (centres undefined)	4.04%
Cc1nc(Nc2nnc(C)s2)cc(C2CCCN2)n1 (centres undefined)	3.81%
CNC(=O)[C@H]1C[C@@H]2CN(Cc3cccnc3OC)C[C@@H]2N1C(C)=O	1.2%
c1cnc(NC2COC3(CCN(Cc4cccs4)CC3)C2)nc1 (centres undefined)	0.603%
CCN1CCC2(CN(C(C)=O)CC23CCN(CC2CC2)CC3)C1=O (centres undefined)	3.94%
COCCN1CCC2(CC1)CN(C(=O)c1cccs1)CCO2	-14.1%
O=C(c1cc[nH]n1)N1CC[C@@H]2CN(Cc3ccccc3)S(=O)(=O)[C@@H]2CC1	4.35%
COc1ccc(C[C@H]2CN(C3CCOCC3)CC[C@H]2OCC2CC2)cc1	-6.57%
CCOCC(=O)N1CC[C@H]2OCC[C@@]2(COc2ncccc2F)C1	-152%
COc1ccc(CN2CC[C@@H](O)[C@@H]2Cc2ccccc2)cc1	4.49%
c1ccc(OCc2n[nH]c3c2CN(CC2CC2)C3)nc1	7.49%
CS(=O)(=O)NC[C@H]1OC[C@H]2CN(Cc3ccsc3)CC[C@H]21	5.29%
O=C([C@H]1C[C@H]2OCC[C@H]2N(C(=O)c2ccncc2)C1)N1CCCC1	4.76%
O=C(CN1CCN(CC(O)C2CC2)CC1)NCc1ccccc1 (centres undefined)	6.03%
Cc1nc(CN2CCC3(CCN(c4ncc(F)cn4)C3)C2=O)cs1 (centres undefined)	3.61%
Cc1ccc2c(c1)CN(C(=O)c1ccncc1)C(CN(C)C)CO2 (centres undefined)	-13.5%
CCC(=O)Nc1cccc(OCC(=O)N[C@@H]2C[C@@H]3CC[C@H]2C3)c1	-1.03%
